Assay results as given in ChEMBL document CHEMBL1126715, “Synthesis and tissue distribution of (m-[125I]iodobenzyl)trozamicol ([125I]MIBT): potential radioligand for mapping central cholinergic innervation” (J Med Chem, 1993).

How the values were obtained:
[1] = species on record: Rattus norvegicus; experiment: Effect of vesamicol on the accumulation in rat liver in group 1 ([…]); format: ADME, organism-based; conditions: in vivo
Outline: (§1)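 Male Wistar rats (n = 4/group) given iv vehicle (100 μL 50% aqueous EtOH) or dl-vesamicol (1.01 μmol/kg); 15 min later iv radiotracer (2.0 μCi in 100 μL 50% aqueous EtOH); killed 30 min post-tracer. Blood by cardiac puncture, organs weighed and γ-counted vs 1:100 injected-dose dilution; % dose/g tissue (range); tissue/blood ratios.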

[2] = species on record: Rattus norvegicus; experiment: Tissue distribution in rat gonads after 180 minutes (n=3); format: ADME, organism-based, Gonad; conditions: in vivo, 3 h
Outline: (§2)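 Male Wistar rats (200-350 g) under ether anesthesia; radiotracer (3-5 μCi in 0.1 mL 50% aqueous ethanol) given iv. At 5, 30, 60 and 180 min, blood was drawn by cardiac puncture and animals were killed by cardiectomy. Organs were weighed and γ-counted against a 1:100 dilution of the injected dose. Results are given as % injected dose/g tissue; ratios are taken between tissue levels.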

[3] = species on record: Rattus norvegicus; experiment: Tissue distribution in rat kidney after 180 minutes (n=3); format: ADME, organism-based; conditions: in vivo, 3 h; outline: as §2
[4] = species on record: Rattus norvegicus; experiment: Effect of vesamicol on the accumulation in rat gonads in group 1 (n=3); format: ADME, organism-based; conditions: in vivo
[5] = species on record: Rattus norvegicus; experiment: Tissue distribution in rat thyroid after 60 minutes (n=3); format: ADME, organism-based, Thyroid gland; conditions: in vivo, 1 h; outline: as §2
[6] = species on record: Rattus norvegicus; experiment: Effect of vesamicol on the accumulation in rat blood in group 1 (n=3); format: ADME, organism-based; conditions: in vivo
[7] = species on record: Rattus norvegicus; experiment: Tissue distribution in rat liver after 30 minutes (n=3); format: ADME, organism-based; conditions: in vivo, 0.5 h; outline: as §2
[8] = species on record: Rattus norvegicus; experiment: Ratio of tissue distribution between rat brain and blood after 30 min; format: ADME, organism-based; conditions: 0.5 h
Outline: (§3)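 Male Wistar rats (200-350 g) under ether anesthesia, iv radiotracer (3-5 μCi in 0.1 mL 50% aqueous ethanol). At 5, 30, 60, 180 min blood taken by cardiac puncture, animal killed by cardiectomy; organs weighed, γ-counted against 1:100 injected-dose dilution; % injected dose/g tissue; brain/blood ratio.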

[9] = species on record: Rattus norvegicus; experiment: Effect of vesamicol on the accumulation in rat gonads in group 2 (n=3); format: ADME, organism-based; conditions: in vivo; outline: as §1
[10] = species on record: Rattus norvegicus; experiment: Tissue distribution in rat blood after 60 minutes (n=3); format: ADME, organism-based; conditions: in vivo, 1 h
Outline: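 Male Wistar rats (200-350 g) under ether, iv [125I]tracer (3-5 μCi in 0.1 mL 50% aqueous EtOH). At 5, 30, 60 or 180 min, blood taken by cardiac puncture and the rat killed by cardiectomy. Organs weighed and γ-counted against 1:100 dilutions of the injected dose; results in % injected dose/g, with range.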

[11] = species on record: Rattus norvegicus; experiment: Tissue distribution in rat gonads after 5 minutes (n=3); format: ADME, organism-based, Gonad; conditions: in vivo; outline: as §2
[12] = species on record: Rattus norvegicus; experiment: Effect of vesamicol on the accumulation in rat spleen in group 1 (n=3); format: ADME, organism-based; conditions: in vivo; outline: as §1
[13] = species on record: Rattus norvegicus; experiment: Effect of vesamicol on the accumulation in rat liver in group 2 (n=3); format: ADME, organism-based; conditions: in vivo
[14] = species on record: Rattus norvegicus; experiment: Tissue distribution in rrat heart after 60 minutes (n=3); format: ADME, organism-based; conditions: in vivo, 1 h; outline: as §2
[15] = species on record: Rattus norvegicus; experiment: Tissue distribution in rat gonads after 30 minutes (n=3); format: ADME, organism-based, Gonad; conditions: in vivo, 0.5 h; outline: as §2
[16] = species on record: Rattus norvegicus; experiment: Tissue distribution in rat brain after 5 minutes (n=3); format: ADME, organism-based; conditions: in vivo; outline: as §2
[17] = species on record: Rattus norvegicus; experiment: Tissue distribution in rat kidney after 60 minutes (n=3); format: ADME, organism-based; conditions: in vivo, 1 h; outline: as §2
[18] = species on record: Rattus norvegicus; experiment: Tissue distribution in rat lung after 5 minutes (n=3); format: ADME, organism-based; conditions: in vivo; outline: as §2
[19] = species on record: Rattus norvegicus; experiment: Tissue distribution in rat heart after 180 minutes (n=3); format: ADME, organism-based; conditions: in vivo, 3 h; outline: as §2
[20] = species on record: Rattus norvegicus; experiment: Tissue distribution in rat brain after 30 minutes (n=3); format: ADME, organism-based; conditions: in vivo, 0.5 h; outline: as §2
[21] = species on record: Rattus norvegicus; experiment: Effect of vesamicol on the accumulation in rat brain in group 2 (n=3); format: ADME, organism-based; conditions: in vivo
[22] = species on record: Rattus norvegicus; experiment: Tissue distribution in rat kidney after 30 minutes (n=3); format: ADME, organism-based; conditions: in vivo, 0.5 h; outline: as §2
[23] = Ratio of effect of vesamicol on the accumulation between rat heart and blood in group 1; format: ADME, organism-based; outline: as §1
[24] = species on record: Rattus norvegicus; experiment: Effect of vesamicol on the accumulation in rat brain in group 1 (n=3); format: ADME, organism-based; conditions: in vivo; outline: as §1
[25] = species on record: Rattus norvegicus; experiment: Tissue distribution in rat spleen after 180 minutes (n=3); format: ADME, organism-based; conditions: in vivo, 3 h; outline: as §2
[26] = species on record: Rattus norvegicus; experiment: Effect of vesamicol on the accumulation in rat blood in group 2 (n=3); format: ADME, organism-based; conditions: in vivo; outline: as §1
[27] = species on record: Rattus norvegicus; experiment: Tissue distribution in rat blood after 180 minutes (n=3); format: ADME, organism-based; conditions: in vivo, 3 h; outline: as §2
[28] = species on record: Rattus norvegicus; experiment: Tissue distribution in rat lung after 60 minutes (n=3); format: ADME, organism-based; conditions: in vivo, 1 h; outline: as §2
[29] = species on record: Rattus norvegicus; experiment: Effect of vesamicol on the accumulation in rat muscle in group 1 (n=3); format: ADME, organism-based, Muscle tissue; conditions: in vivo; outline: as §1
[30] = species on record: Rattus norvegicus; experiment: Ratio of tissue distribution between rat brain and blood after 180 min; format: ADME, organism-based; conditions: 3 h; outline: as §3
[31] = species on record: Rattus norvegicus; experiment: Ratio of tissue distribution between rat heart and blood after 60 min; format: ADME, organism-based; conditions: other tissue, 1 h; outline: as §2
[32] = species on record: Rattus norvegicus; experiment: Effect of vesamicol on the accumulation in rat thyroid in group 1 (n=3); format: ADME, organism-based, Thyroid gland; conditions: in vivo; outline: as §1
[33] = species on record: Rattus norvegicus; experiment: Tissue distribution in rat thyroid after 30 minutes (n=3); format: ADME, organism-based, Thyroid gland; conditions: in vivo, 0.5 h; outline: as §2
[34] = species on record: Rattus norvegicus; experiment: Tissue distribution in rat blood after 5 minutes (n=3); format: ADME, organism-based; conditions: in vivo; outline: as §2
[35] = species on record: Rattus norvegicus; experiment: Tissue distribution in rat spleen after 60 minutes (n=3); format: ADME, organism-based; conditions: in vivo, 1 h; outline: as §2

O[C@@H]1CCN(Cc2cccc([125I])c2)C[C@H]1N1CCC(c2ccccc2)CC1 (stereo in doubt; (-))
Dose/g [1]: 1.91%
Dose/g [2]: 0.2%
Dose/g [3]: 3.27%
Dose/g [4]: 0.15%
Dose/g [5]: 5.87%
Dose/g [6]: 0.11%
Dose/g [7]: 2.35%
Ratio [8]: 9.06
Dose/g [9]: 0.16%
Dose/g [10]: 0.1%
Dose/g [11]: 0.19%
Dose/g [12]: 1.05%
Dose/g [13]: 1.89%
Dose/g [14]: 0.58%
Dose/g [15]: 0.23%
Dose/g [16]: 0.92%
Dose/g [17]: 3.13%
Dose/g [18]: 5.9%
Dose/g [19]: 0.5%
Dose/g [20]: 0.99%
Dose/g [21]: 0.34%
Dose/g [22]: 3.53%
Kp [23]: 2.75
Dose/g [24]: 0.68%
Dose/g [25]: 1.28%
Dose/g [26]: 0.12%
Dose/g [27]: 0.1%
Dose/g [28]: 2.41%
Dose/g [29]: 0.18%
Ratio [30]: 9.87
Ratio [31]: 5.97
Dose/g [32]: 2.62%
Dose/g [33]: 3.15%
Dose/g [34]: 0.22%
Dose/g [35]: 1.17%
